Consider 27 compounds from ChEMBL document CHEMBL1147759, “Substituted indanylacetic acids as PPAR-alpha-gamma activators” (Bioorg Med Chem Lett, 2006).

pEC50: −log10 of the molar value.

The target of assay [1] is T1, Peroxisome proliferator-activated receptor gamma (Homo sapiens, UniProt P37231).
T1 sequence (P37231 whole entry): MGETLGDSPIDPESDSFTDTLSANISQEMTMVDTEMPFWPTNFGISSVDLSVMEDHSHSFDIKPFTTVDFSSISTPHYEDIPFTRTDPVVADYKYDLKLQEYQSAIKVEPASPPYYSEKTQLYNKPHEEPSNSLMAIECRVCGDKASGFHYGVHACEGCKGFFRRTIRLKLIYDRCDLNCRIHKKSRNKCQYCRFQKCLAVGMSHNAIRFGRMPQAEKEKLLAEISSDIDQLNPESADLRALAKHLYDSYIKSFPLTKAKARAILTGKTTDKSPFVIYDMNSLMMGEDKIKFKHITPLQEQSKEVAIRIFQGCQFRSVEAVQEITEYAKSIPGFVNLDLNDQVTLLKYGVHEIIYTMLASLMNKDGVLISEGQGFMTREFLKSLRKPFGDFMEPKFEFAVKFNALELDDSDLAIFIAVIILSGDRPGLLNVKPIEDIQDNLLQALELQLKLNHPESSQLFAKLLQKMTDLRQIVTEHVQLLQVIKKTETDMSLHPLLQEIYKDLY
As to the kind of experiment: Activity against PPAR gamma in human by FRET assay.

Assay [2] deals with T2, Peroxisome proliferator-activated receptor alpha (Homo sapiens, UniProt Q07869).
T2 sequence (Q07869 whole entry): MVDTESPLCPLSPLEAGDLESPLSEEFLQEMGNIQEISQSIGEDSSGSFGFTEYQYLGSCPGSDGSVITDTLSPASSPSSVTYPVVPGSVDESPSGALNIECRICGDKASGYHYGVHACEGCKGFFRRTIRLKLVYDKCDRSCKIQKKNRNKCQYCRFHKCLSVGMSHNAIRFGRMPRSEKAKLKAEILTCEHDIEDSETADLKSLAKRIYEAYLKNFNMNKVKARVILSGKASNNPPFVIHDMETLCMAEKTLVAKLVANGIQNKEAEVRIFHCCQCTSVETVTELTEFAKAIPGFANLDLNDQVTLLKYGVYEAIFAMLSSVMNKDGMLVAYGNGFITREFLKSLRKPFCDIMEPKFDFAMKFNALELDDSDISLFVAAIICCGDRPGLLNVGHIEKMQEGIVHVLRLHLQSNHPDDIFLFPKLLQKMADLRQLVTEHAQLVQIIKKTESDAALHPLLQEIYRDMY
As to the kind of experiment: Activity against PPAR alpha in human by FRET assay. The procedure, abridged: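 Human PPAR-α ligand-binding domain (GST-tagged), incubated with compound, europium-labelled anti-GST antibody, biotinylated CREB-binding protein co-activator and streptavidin-APC. Time-resolved FRET read with excitation at 340 nm and emission at 615 and 640 nm. EC50 taken as the mean of at least three experiments.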

For orientation: pEC50 means the negative decadic logarithm of the EC50, by convention in mol/L. Regarding `CCC(C(=O)O)C1CCc2cc(OCCc3nc(-c4ccccc4)oc3C)c(C(C)=O)cc21` (centres undefined), the pEC50 is less than 5.00 in assay [1] and 6.49 in assay [2].
On the same counts, the results for `CCC(C(=O)O)C1CCc2cc(OCCc3c(C)noc3C)ccc21` (centres undefined) are less than 5.00 and less than 5.00.
On to `CCC(C(=O)O)C1CCc2cc(OCCc3nc(-c4ccccc4)oc3C)c(-c3ccc(OC)cc3)cc21` (centres undefined), for which the figures for the pEC50 in assay [1] and in assay [2] were 6.91 and 7.64, respectively.
Turning to `CCC(C(=O)O)C1CCc2cc(OCc3cc(-c4ccccc4)on3)ccc21` (centres undefined), the negative logarithm of the EC50 (pEC50) in assay [1] was less than 5.00; in assay [2], 6.17.
The like results for `CCC(C(=O)O)C1CCc2cc(OCCc3nc(-c4ccccc4)oc3C)c(Br)cc21` (centres undefined) were, in that order, less than 5.00 and 6.74.
In the case of `CCC(C(=O)O)C1CCc2cc(OCc3nc(-c4ccccc4)oc3C)ccc21` (centres undefined), the figures for the pEC50 in assay [1] and in assay [2] were 6.20 and 5.91, respectively.
As for `CCC(C(=O)O)C1CCc2cc(OCCCc3nc(-c4ccccc4)oc3C(F)(F)F)ccc21` (centres undefined), the negative logarithm of the EC50 (pEC50) was less than 5.00 in assay [1] and 6.63 in assay [2].
`CCC(C(=O)O)C1CCc2cc(OCCc3nc(-c4ccccc4)oc3C)c(-c3ccc(Cl)cc3)cc21` (centres undefined): the negative-log EC50 (pEC50) in assay [1] was 6.77; in assay [2], 7.35.
The like results for `CCC(C(=O)O)C1CCc2cc(OCCn3nc(-c4ccccc4)cc3C)ccc21` (centres undefined) were, in that order, 6.71 and 6.63.
`CCC(C(=O)O)C1CCc2cc(OCCc3nc(-c4ccccc4)oc3-c3ccccc3)ccc21` (centres undefined): the results for the pEC50 in assay [1] and in assay [2] were 6.21 and less than 5.00, respectively.
On to `CCC(C(=O)O)C1CCc2cc(OCCn3ncc4ccccc4c3=O)ccc21` (centres undefined), for which the pEC50 in assay [1] and in assay [2] was less than 5.00 throughout.
Take `CCC(C(=O)O)C1CCc2cc(OCCc3coc(-c4ccccc4)n3)ccc21` (centres undefined): the negative-log EC50 (pEC50) was 6.51 in assay [1] and 6.42 in assay [2].
As for `CCc1oc(-c2ccccc2)nc1CCOc1ccc2c(c1)CCC2C(CC)C(=O)O` (centres undefined), the pEC50 in assay [1] is 7.34; in assay [2], 6.45.
As to `CCC(C(=O)O)C1CCc2cc(OCCc3noc(-c4ccccc4)n3)ccc21` (centres undefined), the negative logarithm of the EC50 (pEC50) in assay [1] is less than 5.00; in assay [2], 5.98.
On the same counts, the results for `CCC(C(=O)O)C1CCc2cc(OCCn3nc(-c4ccccc4)c4ccccc4c3=O)ccc21` (centres undefined) are less than 5.00 and less than 5.00.
As to `COC(C(=O)O)C1CCc2cc(OCCc3nc(-c4ccccc4)oc3C)ccc21` (centres undefined), the pEC50 in assay [1] was 7.35; in assay [2] it was 6.17.
Turning to `CCC(C(=O)O)C1CCc2cc(OCCc3nc(-c4ccccc4)oc3C)c(Cl)cc21` (centres undefined), the pEC50 in assay [1] is 6.53; in assay [2], 6.90.
On to `CCC(C(=O)O)C1CCc2cc(OCCc3nc(-c4ccccc4)oc3C)c(-c3ccccc3)cc21` (centres undefined), for which the pEC50 is 6.54 in assay [1] and 7.24 in assay [2].
Turning to `CCC(C(=O)O)C1CCc2cc(OCCNC(=O)c3ccccc3)ccc21` (centres undefined), the negative logarithm of the EC50 (pEC50) in assay [1] and in assay [2] was less than 5.00 each time.
With `CCC(C(=O)O)C1CCc2cc(OCCc3nc(-c4ccccc4)oc3C(C)C)ccc21` (centres undefined), the pEC50 in assay [1] was 6.46; in assay [2] it was less than 5.00.
On the same counts, the results for `CCC(C(=O)O)C1CCc2cc(OCCc3c(-c4ccccc4)noc3C)ccc21` (centres undefined) are less than 5.00 and less than 5.00.
The like results for `CCC(C(=O)O)C1CCc2cc(OCCc3nc(-c4ccccc4)sc3C)ccc21` (centres undefined) were, in that order, 7.07 and 6.01.
For `CCC(C(=O)O)C1CCc2cc(OCc3ccc(-c4nc(-c5ccccc5)oc4C)cc3)ccc21` (centres undefined), the pEC50 in assay [1] and in assay [2] was less than 5.00 throughout.
In the case of `CCC(C(=O)O)C1CCc2cc(OCCc3nc(Cc4ccccc4)oc3C)ccc21` (centres undefined), the results for the pEC50 in assay [1] and in assay [2] were 6.48 and 6.14, respectively.
With `CCC(C(=O)O)C1CCc2cc(OCc3nc(-c4ccccc4)oc3C(F)(F)F)ccc21` (centres undefined), the figures for the pEC50 in assay [1] and in assay [2] were less than 5.00 and 6.00, respectively.
In the case of `CCC(C(=O)O)C1CCc2cc(OCCNC(=O)Nc3ccc(C)cc3)ccc21` (centres undefined), the pEC50 in assay [1] and in assay [2] was less than 5.00 each time.
In the case of `CCOC(C(=O)O)C1CCc2cc(OCCc3nc(-c4ccccc4)oc3C)ccc21` (centres undefined), the negative-log EC50 (pEC50) is 7.92 in assay [1] and 6.30 in assay [2].
